Consider three sequences from publication PMC3703767 (Virology, 2008).

Assay [1] has as its system Laboratory variant 1 5′ ORF1 sequence. The assay can be described thus: Luciferase reporter assay, Laboratory variant 1 leader. Type of assay: biochemical. A digest of the protocol: (§1)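 In vitro translation in nuclease-treated rabbit reticulocyte lysate. The target 5′-end leader sits upstream of firefly luciferase; RNA is T7-transcribed from NotI-cut plasmid (1 nM final). Test compound is added at 0.01–83 μM final, and reactions run 75 min at 37 °C, then are chilled on ice. Percent inhibition is calculated from luciferase signal versus no-compound reaction. Each assay was run at least twice, by two investigators in separate labs.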
A general note: Reporter assays use an easily measured gene product as a stand-in for the process of interest.

The test system of assay [2] is Hu/NoV/GI.6/WUG1/2000/JP 5′ ORF1 sequence. The assay is described as follows: Luciferase reporter assay, WUG1 leader. Type of assay: biochemical, human norovirus. Particulars: target with 1 mismatch to Noro 1.1; luciferase signal. A digest of the protocol: as §1
Assay [3] has as its system Hu/NoV/GI.1/Norwalk virus/1968/US 5′ ORF1 sequence. The assay is described as follows: Luciferase reporter assay, Norwalk leader. Particulars: target with 1 mismatch to Noro 1.1; luciferase signal. Type of assay: biochemical, human norovirus. In a few lines: as §1
The subject of assay [4] is Hu/NoV/GII.4/CN3050/1998/USA 5′ ORF1 sequence. The assay is described as follows: Luciferase reporter assay, CN3050 leader. Type of assay: biochemical, human norovirus. A digest of the protocol: as §1
The test system of assay [5] is Hu/No.V/GII.4/Lordsdale/1993/UK 5′ ORF1 sequence. The assay can be described thus: Luciferase reporter assay, Lordsdale leader. The assay is classed as biochemical, human norovirus. In a few lines:
as §1

The test system of assay [6] is Hu/NoV/GI.2/Southampton/1991/UK 5′ ORF1 sequence. The assay is described as follows: Luciferase reporter assay, Southampton leader. The assay is classed as biochemical, human norovirus. Particulars: target with 0 mismatches to Noro 1.1; luciferase signal. In a few lines: as §1
Assay [7] concerns Laboratory variant 2 5′ ORF1 sequence. The assay is described as follows: Luciferase reporter assay, Laboratory variant 2 leader. Type of assay: biochemical. In a few lines:
as §1

The subject of assay [8] is Norwalk virus replicon in HG23 cells. The assay can be described thus: Norwalk virus RNA in replicon-bearing HG23 cells. Type of assay: cell-based. To be noted: 16 μM, quantitative real-time RT-PCR, data not shown. In a few lines:
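HG23 replicon cells were electroporated with 16 μM test compound and incubated 5 days at 37 °C. Replicon RNA in treated and untreated cells was then quantified by single-step real-time RT-PCR with a standard curve in each run. Cycling: 45 °C 30 min, 95 °C 10 min, then 45 cycles of 95 °C 30 s, 50 °C 1 min, 72 °C 30 s.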
A general note: In antiviral work, replicon cells carry a viral genome segment that copies itself.

Assay [9] has the same test system. The assay is described as follows: PMO inhibition of norovirus protein expression in replicon cell line HG23. Type of assay: cell-based. Particulars: 16 μM, 5-day incubation, immunofluorescence. A digest of the protocol:
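HG23 cells (Huh-7-derived Norwalk replicon line, DMEM/10% FBS/0.25 mg/ml neomycin) received 16 μM unconjugated morpholino by nucleofection (solution L, program A020). A total of 2×10^6 cells were seeded and incubated 5 days at 37 °C. Cells were then fixed in ice-cold methanol and analysed by immunofluorescence with guinea pig antisera against Norwalk VP1 and RdRP.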

Assay [10] deals with Hu/NoV/GII.12/CN2753/1998/USA 5′ ORF1 sequence. The assay can be described thus: Luciferase reporter assay, CN2753 leader. The assay is classed as biochemical, human norovirus. To be noted: target with 2 mismatches to Noro 1.1; luciferase signal. In a few lines: as §1
Assay [11] has as its system Laboratory variant 3 5′ ORF1 sequence. The assay can be described thus: Luciferase reporter assay, Laboratory variant 3 leader. The assay is classed as biochemical. In a few lines:
as §1

Assay [12] has as its system Bo/NoV/GIII.1/Jena/1998/DEU 5′ ORF1 sequence. The assay can be described thus: Luciferase reporter assay, Jena bovine norovirus leader. Type of assay: biochemical. A digest of the protocol:
as §1

The subject of the next assay is MNV-1. The assay can be described thus: Mouse norovirus PPMO inhibition assay in RAW264.7 cells. The assay is classed as cell-based, murine norovirus. In a few lines: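 RAW264.7 cells (2×10^5/well) were seeded and incubated overnight, then rinsed and exposed 4 h to test compound in plain DMEM (8 replicate wells). They were rinsed again and infected with MNV-1.CW1 for 2 h at 37 °C, then kept 3 days at 37 °C. Wells were formalin-fixed and stained with crystal violet; methanol-eluted stain was read at A570. Variants used fixed compound with 10-fold virus dilutions (20–2×10^5 PFU/well), or 1.25–80 μM compound with 2×10^4 PFU/well. % lysis = ([treated]−[treated+infected])/[treated]×100.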

Where [13] appears, read: target with 6 mismatches to Noro 1.1, luciferase signal.

For the sequence CGACGCCATCATCATTCAC [Noro 1.1], the “inhibition of translation” value is on record as “less efficiently” in assay [1] (LabVar 1, 4 nucleotide changes); “less efficiently” in assay [7] (LabVar 2, 5 nucleotide changes); “completely failed to inhibit translation” in assay [11] (LabVar3, 6 nucleotide differences, data not shown). Besides, the “Outcome of in vitro assay” value in assay [1] (target with 4 mismatches to Noro 1.1, luciferase signal) is on record as “Inhibition (Inhibition defined as > 60% reduction of protein synthesis, as defined by luciferase signal.)”; in [2], “Inhibition (Inhibition defined as > 60% reduction of protein synthesis, as defined by luciferase signal.)”; in [3], “Inhibition (Inhibition defined as > 60% reduction of protein synthesis, as defined by luciferase signal.)”; in assay [4] (target with 3 mismatches to Noro 1.1, luciferase signal) it was “Inhibition (Inhibition defined as > 60% reduction of protein synthesis, as defined by luciferase signal.)”; in assay [5] (target with 2 mismatches to Noro 1.1, luciferase signal), “Inhibition (Inhibition defined as > 60% reduction of protein synthesis, as defined by luciferase signal.)”; in assay [6] it was “Inhibition (Inhibition defined as > 60% reduction of protein synthesis, as defined by luciferase signal.)”. The “Outcome of in vitro assay” value is on record as “Inhibition (Inhibition defined as > 60% reduction of protein synthesis, as defined by luciferase signal.)” in assay [7] (target with 5 mismatches to Noro 1.1, luciferase signal); “Inhibition (Inhibition defined as > 60% reduction of protein synthesis, as defined by luciferase signal.)” in assay [10]; “No inhibition” in [11] (setting [13]); “No inhibition” in assay [12] (setting [13]). Further, the “inhibition of translation achieved” value in [4] (GII.4 variant) and in assay [5] (GII.4 variant) was 100% each time. In addition, the “Norwalk virus RNA level” value in assay [8] is on record as “did not see a significant reduction in RNA”. Also, in [9], the “Norwalk virus protein translation in HG23 cells” value is “effectively inhibited norovirus protein translation”. For the same sequence, the maximal inhibition achieved in [12] (range of concentrations tested, 0.01 to 83 μM) is given as ≤ 57%.

Regarding CGCAGAAGATGGCGTTGCCATCCTC [PPMO C], the “effectiveness in inhibiting viral replication” value in the assay with MNV-1 (20 μM PPMO, 2 × 10^4 PFU/well MNV-1) turned out to be 70%. Also, in the assay with MNV-1 (PPMO C 80 μM, MNV-1 20 to 2 × 10^5 PFU/well, 8 replicates), the “maximal dose of MNV-1 inhibited” value was “up to 2 × 10^5 PFU”.

Regarding CGTTGCCATCCTCATTTCAC [PPMO B], in the assay on MNV-1 (PPMO B 20 μM, MNV-1 20 to 2 × 10^5 PFU/well, 8 replicates), the “dose of MNV-1 whose replication is completely inhibited” value was 2 × 10^3 PFU.
